Broadly, the GI50 is the concentration that inhibits growth by half. Low readings indicate greater sensitivity of the cells, high ones lower sensitivity of the cells. What is called ΔTm is the change in melting temperature against a reference sample.

The record followed here is ChEMBL document CHEMBL1146749, “The effect of C2-fluoro group on the biological activity of DC-81 and its dimers” (2004).

One test concerns NCI-H522. The test is described as follows: In vitro cytotoxicity against human non-small cell lung NCI-H522 cancer cell line. In kind it is functional.
A further test concerns UO-31. The test is described as follows: In vitro cytotoxicity against human renal UO-31 cancer cell line. It counts as functional.
In test [1] the test system is SF-268. The test is described as follows: In vitro anticancer activity was evaluated for the percentage growth of human (CNS) SF-268 cell line. It counts as functional. In short, it runs like this: (§1)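 Each cell line received a single dose of 10^-4 M, and the read-out was percentage growth.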
Test [2] relates to Nucleic Acid. The test is described as follows: DNA binding ability by thermal denaturation studies using calf thymus DNA after incubation at 37 degree C for 18 hour. In kind it is nucleic-acid assay. To be noted: Bos taurus.
The test system of a further test is MCF7. The test is described as follows: In vitro anticancer activity was evaluated for the percentage growth of human breast MCF-7 cell line. In kind it is functional. The gist of the method:
as §1

Test [3] concerns Nucleic Acid. The test is described as follows: DNA binding ability by thermal denaturation studies using calf thymus DNA after incubation at 37 degree C for 0 hour. It counts as nucleic-acid assay. The settings on record: Bos taurus.
Another test relates to SW-620. The test is described as follows: In vitro cytotoxicity against human colon SW-620 cancer cell line. It counts as functional.
Test [4] concerns Nucleic Acid. The test is described as follows: DNA binding ability by thermal denaturation studies using calf thymus DNA after incubation at 37 degree C for 36 hour. The settings on record: Bos taurus. In kind it is nucleic-acid assay. The gist of the method: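 Calf thymus DNA 100 µM with PBD 20 µM (1:5 [PBD]:[DNA]) in 10 mM sodium phosphate + 1 mM EDTA, pH 7.00, incubated at 37 °C for 0, 18 or 36 h. Thermal melting measured; ΔTm taken relative to CT-DNA alone, whose Tm is the mean of 10 separate determinations.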

Test [5] relates to SF-268. The test is described as follows: In vitro cytotoxicity against human CNS SF-268 cancer cell line. It counts as functional.
In a further test the test system is SF-295. The test is described as follows: In vitro cytotoxicity against human CNS SF-295 cancer cell line. In kind it is functional.
A further test deals with NCI-H460. The test is described as follows: In vitro anticancer activity was evaluated for the percentage growth of human lung NCI-H460 cell line. It counts as functional. In short, it runs like this: as §1
The subject of the next test is SR. The test is described as follows: In vitro cytotoxicity against human leukemia SR cancer cell line. In kind it is functional.
The next test has as its system Hs-578T. The test is described as follows: In vitro cytotoxicity against human breast Hs 578.T cancer cell line. In kind it is functional.
The next test relates to CCRF-CEM. The test is described as follows: In vitro cytotoxicity against human leukemia CCRF-CEM cancer cell line. In kind it is functional.

Each structure is given as a SMILES string.

On to `COc1cc2c(cc1OCCCOc1cc3c(cc1OC)C(=O)N1C[C@@H](F)C[C@H]1C=N3)N=C[C@@H]1C[C@H](F)CN1C2=O`, for which the GI50 with NCI-H522 worked out at 1880 nM; in the test with UO-31 it was 2400 nM; in the test with SW-620, 4200 nM; with SF-268 [5], 2200 nM; in the test on SF-295, 1960 nM; with SR, 1540 nM. Further, the Growth with SF-268 [1], in the test with MCF7 and with NCI-H460 was 0% throughout. Also, the ΔTm is 4.9 °C in the test with Nucleic Acid [2], 3.1 °C in the test with Nucleic Acid [3] and 6.16 °C in the test on Nucleic Acid [4].
Regarding `COc1cc2c(cc1O)N=C[C@@H]1C[C@@H](F)CN1C2=O`, the ΔTm in the test on Nucleic Acid [2] stood at 1.5 °C; with Nucleic Acid [3] it was 0.6 °C; in the test with Nucleic Acid [4] it was 2.25 °C.
In the case of `COc1cc2c(cc1OCCCCCOc1cc3c(cc1OC)C(=O)N1C[C@@H](F)C[C@H]1C=N3)N=C[C@@H]1C[C@H](F)CN1C2=O`, the GI50 in the test on NCI-H522 was below 10 nM; in the test with UO-31, below 10 nM; in the test on SW-620, 20 nM; in the test with SF-268 [5], below 10 nM; in the test with Hs-578T, below 10 nM; in the test with SF-295 it was below 10 nM. Moreover, the GI50 with SR and in the test on CCRF-CEM was below 10 nM each time. Further, the Growth in the test on SF-268 [1], with MCF7 and with NCI-H460 was 0% throughout. Besides, the ΔTm in the test on Nucleic Acid [2] was determined as 16 °C; in the test on Nucleic Acid [3] it was 14.2 °C; in the test with Nucleic Acid [4], 17.4 °C.
With `COc1cc2c(cc1O)N=C[C@@H]1C[C@H](F)CN1C2=O`, the GI50 stood at 410 nM in the test with NCI-H522; 170 nM in the test on UO-31; 1190 nM in the test on SW-620; 350 nM in the test with SF-268 [5]; 10 nM in the test on Hs-578T; 320 nM in the test with SF-295. Besides, the GI50 turned out to be 200 nM in the test with SR and 300 nM in the test on CCRF-CEM. Further, the Growth with SF-268 [1], in the test with MCF7 and in the test with NCI-H460 was 0% in each case. Besides, the thermal shift (ΔTm) in the test on Nucleic Acid [2] came out at 1 °C; with Nucleic Acid [3], 0.3 °C; in the test on Nucleic Acid [4], 2.2 °C.
`COc1cc2c(cc1OCCCOc1cc3c(cc1OC)C(=O)N1CCC[C@H]1C=N3)N=C[C@@H]1CCCN1C2=O`: in the test on Nucleic Acid [3], the ΔTm amounted to 10.2 °C.
Consider `COc1cc2c(cc1OCc1ccccc1)N=C[C@@H]1C[C@H](F)CN1C2=O`, for which the GI50 was below 10 nM in the test on NCI-H522; below 10 nM in the test on UO-31; below 10 nM with SW-620; 10 nM in the test with SF-268 [5]; below 10 nM in the test on Hs-578T; 30 nM with SF-295. The GI50 with SR and in the test on CCRF-CEM was below 10 nM each time. The Growth with SF-268 [1] is 19%; in the test with MCF7 it was 0%; in the test on NCI-H460, 1%. Moreover, the ΔTm in the test on Nucleic Acid [2] turned out to be 2 °C; in the test on Nucleic Acid [3], 1.1 °C; in the test with Nucleic Acid [4], 2.5 °C.
Regarding `COc1cc2c(cc1O)N=C[C@@H]1CCCN1C2=O`, the values for the ΔTm with Nucleic Acid [2] and in the test on Nucleic Acid [3] were 0.7 °C and 0.3 °C, respectively.
Take `COc1cc2c(cc1OCCCCOc1cc3c(cc1OC)C(=O)N1C[C@@H](F)C[C@H]1C=N3)N=C[C@@H]1C[C@H](F)CN1C2=O`: the results for the ΔTm in the test on Nucleic Acid [2], in the test with Nucleic Acid [3] and with Nucleic Acid [4] were 12.3 °C, 4.6 °C and 13.8 °C, respectively.
